Our source for the Drug uptake and Ki values is ChEMBL document CHEMBL1140914, “Synthesis and in vitro and in vivo evaluation of 18F-labeled positron emission tomography (PET) ligands for imaging the vesicular acetylcholine transporter” (J Med Chem, 2009).

In data set [1] the test system is Blood. The data set can be described thus: Drug uptake in Sprague-Dawley rat blood at 25 to 35 uCi, iv after 2 hrs postinjection by […]. The format is ADME, organism-based. Particulars: in vivo. An outline of the steps:
(§1)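 Mature male Sprague-Dawley rats (250–400 g) under 2–3% isoflurane got 25–35 μCi tracer in 100–150 μL saline via tail vein. Groups of at least 4 were euthanized at 5 min, 30 min, 1 h or 2 h. Brain was dissected into regions, and tissues were weighed and gamma counted against an injectate standard. Values are %ID/g, mean ± SD.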

The test system of data set [2] is Lung. Kind of data set: Drug uptake in Sprague-Dawley rat lung at 25 to 35 uCi, iv after 5 mins postinjection by […]. It is filed as ADME, organism-based. The note with it: in vivo. An outline of the steps: as §1
Data set [3] relates to Lung. The data set can be described thus: Drug uptake in Sprague-Dawley rat lung at 25 to 35 uCi, iv after 30 mins postinjection by […]. The format is ADME, organism-based. Particulars: in vivo, 0.5 h. An outline of the steps: as §1
The test system of data set [4] is Lung. Kind of data set: Drug uptake in Sprague-Dawley rat lung at 25 to 35 uCi, iv after 1 hr postinjection by […]. The format is ADME, organism-based. Particulars: in vivo. An outline of the steps: as §1
For data set [5], the system named is Lung. The data set can be described thus: Drug uptake in Sprague-Dawley rat lung at 25 to 35 uCi, iv after 2 hrs postinjection by […]. Particulars: in vivo. The format is ADME, organism-based. An outline of the steps:
as §1

In data set [6] the test system is Heart. The data set can be described thus: Drug uptake in Sprague-Dawley rat heart at 25 to 35 uCi, iv after 5 mins postinjection by […]. It is filed as ADME, organism-based. Particulars: in vivo. An outline of the steps: as §1
The test system of data set [7] is Heart. Kind of data set: Drug uptake in Sprague-Dawley rat heart at 25 to 35 uCi, iv after 30 mins postinjection by […]. The format is ADME, organism-based. The note with it: in vivo, 0.5 h. An outline of the steps:
as §1

In data set [8] the test system is Heart. The data set can be described thus: Drug uptake in Sprague-Dawley rat heart at 25 to 35 uCi, iv after 1 hr postinjection by […]. The format is ADME, organism-based. Particulars: in vivo. An outline of the steps: as §1
Data set [9] relates to Heart. Kind of data set: Drug uptake in Sprague-Dawley rat heart at 25 to 35 uCi, iv after 2 hrs postinjection by […]. The format is ADME, organism-based. Particulars: in vivo. An outline of the steps:
as §1

In data set [10] the test system is Muscle tissue. The data set can be described thus: Drug uptake in Sprague-Dawley rat muscle at 25 to 35 uCi, iv after 5 mins postinjection by […]. Particulars: in vivo. The format is ADME, organism-based. An outline of the steps: as §1
Data set [11] has as its system Muscle tissue. The data set can be described thus: Drug uptake in Sprague-Dawley rat muscle at 25 to 35 uCi, iv after 30 mins postinjection by […]. The note with it: in vivo, 0.5 h. The format is ADME, organism-based. An outline of the steps: as §1
The test system of data set [12] is Muscle tissue. The data set can be described thus: Drug uptake in Sprague-Dawley rat muscle at 25 to 35 uCi, iv after 1 hr postinjection by […]. The format is ADME, organism-based. The note with it: in vivo. An outline of the steps:
as §1

Data set [13] has as its system Muscle tissue. The data set can be described thus: Drug uptake in Sprague-Dawley rat muscle at 25 to 35 uCi, iv after 2 hrs postinjection by […]. The format is ADME, organism-based. Particulars: in vivo. An outline of the steps:
as §1

A short description of data set [14]: Drug uptake in Sprague-Dawley rat fat at 25 to 35 uCi, iv after 5 mins postinjection by […]. The format is ADME, organism-based, Adipose tissue. The note with it: in vivo. An outline of the steps: as §1
Data set [15] is described as follows: Drug uptake in Sprague-Dawley rat fat at 25 to 35 uCi, iv after 30 mins postinjection by […]. The note with it: in vivo, 0.5 h. The format is ADME, organism-based, Adipose tissue. An outline of the steps: as §1
Data set [16] is described as follows: Drug uptake in Sprague-Dawley rat fat at 25 to 35 uCi, iv after 1 hr postinjection by […]. The format is ADME, organism-based, Adipose tissue. The note with it: in vivo. An outline of the steps: as §1
A short description of data set [17]: Drug uptake in Sprague-Dawley rat fat at 25 to 35 uCi, iv after 2 hrs postinjection by […]. The note with it: in vivo. The format is ADME, organism-based, Adipose tissue. An outline of the steps:
as §1

The subject of data set [18] is Liver. Kind of data set: Drug uptake in Sprague-Dawley rat liver at 25 to 35 uCi, iv after 5 mins postinjection by […]. It is filed as ADME, organism-based. Particulars: in vivo. An outline of the steps: as §1
Data set [19] has as its system Liver. The data set can be described thus: Drug uptake in Sprague-Dawley rat liver at 25 to 35 uCi, iv after 30 mins postinjection by […]. It is filed as ADME, organism-based. The note with it: in vivo, 0.5 h. An outline of the steps:
as §1

Data set [20] has as its system Liver. Kind of data set: Drug uptake in Sprague-Dawley rat liver at 25 to 35 uCi, iv after 1 hr postinjection by […]. Particulars: in vivo. The format is ADME, organism-based. An outline of the steps: as §1
The test system of data set [21] is Liver. Kind of data set: Drug uptake in Sprague-Dawley rat liver at 25 to 35 uCi, iv after 2 hrs postinjection by […]. It is filed as ADME, organism-based. Particulars: in vivo. An outline of the steps: as §1
For data set [22], the system named is Kidney. Kind of data set: Drug uptake in Sprague-Dawley rat kidney at 25 to 35 uCi, iv after 5 mins postinjection by […]. The format is ADME, organism-based. Particulars: in vivo. An outline of the steps: as §1
Data set [23] has as its system Kidney. The data set can be described thus: Drug uptake in Sprague-Dawley rat kidney at 25 to 35 uCi, iv after 30 mins postinjection by […]. The format is ADME, organism-based. Particulars: in vivo, 0.5 h. An outline of the steps: as §1
In data set [24] the test system is Kidney. The data set can be described thus: Drug uptake in Sprague-Dawley rat kidney at 25 to 35 uCi, iv after 1 hr postinjection by […]. The note with it: in vivo. The format is ADME, organism-based. An outline of the steps:
as §1

Data set [25] concerns Kidney. The data set can be described thus: Drug uptake in Sprague-Dawley rat kidney at 25 to 35 uCi, iv after 2 hrs postinjection by […]. It is filed as ADME, organism-based. Particulars: in vivo. An outline of the steps:
as §1

Data set [26] relates to Bone. Kind of data set: Drug uptake in Sprague-Dawley rat bone at 25 to 35 uCi, iv after 5 mins postinjection by […]. The note with it: in vivo. It is filed as ADME, organism-based, Bone element. An outline of the steps: as §1
For data set [27], the system named is Bone. The data set can be described thus: Drug uptake in Sprague-Dawley rat bone at 25 to 35 uCi, iv after 30 mins postinjection by […]. The format is ADME, organism-based, Bone element. Particulars: in vivo, 0.5 h. An outline of the steps:
as §1

For data set [28], the system named is Bone. Kind of data set: Drug uptake in Sprague-Dawley rat bone at 25 to 35 uCi, iv after 1 hr postinjection by […]. The format is ADME, organism-based, Bone element. Particulars: in vivo. An outline of the steps:
as §1

For data set [29], the system named is Bone. The data set can be described thus: Drug uptake in Sprague-Dawley rat bone at 25 to 35 uCi, iv after 2 hrs postinjection by […]. The format is ADME, organism-based, Bone element. The note with it: in vivo. An outline of the steps: as §1
For data set [30], the system named is Brain. Kind of data set: Drug uptake in Sprague-Dawley rat brain at 25 to 35 uCi, iv after 5 mins postinjection by […]. It is filed as ADME, organism-based. Particulars: in vivo. An outline of the steps:
as §1

In data set [31] the test system is Brain. Kind of data set: Drug uptake in Sprague-Dawley rat brain at 25 to 35 uCi, iv after 30 mins postinjection by […]. The format is ADME, organism-based. Particulars: in vivo, 0.5 h. An outline of the steps: as §1
For data set [32], the system named is Brain. Kind of data set: Drug uptake in Sprague-Dawley rat brain at 25 to 35 uCi, iv after 1 hr postinjection by […]. It is filed as ADME, organism-based. The note with it: in vivo. An outline of the steps:
as §1

Data set [33] concerns Brain. Kind of data set: Drug uptake in Sprague-Dawley rat brain at 25 to 35 uCi, iv after 2 hrs postinjection by […]. The format is ADME, organism-based. Particulars: in vivo. An outline of the steps: as §1
In data set [34] the test system is Blood. The data set can be described thus: Drug uptake in Sprague-Dawley rat blood at 25 to 35 uCi, iv after 5 mins postinjection by […]. It is filed as ADME, organism-based. Particulars: in vivo. An outline of the steps:
as §1

The subject of data set [35] is Blood. Kind of data set: Drug uptake in Sprague-Dawley rat blood at 25 to 35 uCi, iv after 30 mins postinjection by […]. It is filed as ADME, organism-based. Particulars: in vivo, 0.5 h. An outline of the steps:
as §1

Data set [36] deals with Blood. Kind of data set: Drug uptake in Sprague-Dawley rat blood at 25 to 35 uCi, iv after 1 hr postinjection by […]. It is filed as ADME, organism-based. Particulars: in vivo. An outline of the steps: as §1
Data set [37] in a line: Displacement of [3H]DTG from sigma2 receptor in rat liver membrane. It is filed as cell membranes. An outline of the steps: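 Rat liver membrane homogenate (~300 μg protein) incubated 2 h at room temperature with ~5 nM [3H]DTG plus 1 μM (+)-pentazocine to mask σ1 sites. Haloperidol 10 μM defines nonspecific binding. Filtered and counted.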
Background: Loss of bound radioactivity is the signal in a displacement assay; it reports binding, not function.

Structures are written as SMILES.

For the molecule `O=C(c1ccc([18F])cc1)C1CCN([C@@H]2Cc3ccccc3C[C@H]2O)CC1` (stereo in doubt; (+)), the Drug uptake in the data set on Blood [1] is reported as 0.027 % ID/g; in the data set with Lung [2], 0.904 % ID/g; in the data set on Lung [3] it was 0.332 % ID/g; in the data set on Lung [4], 0.188 % ID/g; in the data set on Lung [5], 0.112 % ID/g; with Heart [6], 0.194 % ID/g. The Drug uptake came out at 0.094 % ID/g with Heart [7]; 0.051 % ID/g in the data set on Heart [8]; 0.031 % ID/g with Heart [9]; 0.047 % ID/g in the data set with Muscle tissue [10]; 0.051 % ID/g in the data set with Muscle tissue [11]; 0.034 % ID/g in the data set on Muscle tissue [12]. The Drug uptake in the data set on Muscle tissue [13] worked out at 0.022 % ID/g; in data set [14], 0.052 % ID/g; in data set [15] it was 0.108 % ID/g; in data set [16] it was 0.154 % ID/g; in data set [17] it was 0.15 % ID/g; with Liver [18], 1.849 % ID/g. The Drug uptake with Liver [19] is 1.239 % ID/g; in the data set on Liver [20], 0.814 % ID/g; in the data set with Liver [21], 0.692 % ID/g; in the data set with Kidney [22] it was 0.791 % ID/g; with Kidney [23], 0.416 % ID/g; with Kidney [24] it was 0.291 % ID/g. Moreover, the Drug uptake in the data set with Kidney [25] was 0.194 % ID/g; with Bone [26] it was 0.187 % ID/g; in the data set on Bone [27] it was 0.277 % ID/g; in the data set with Bone [28] it was 0.399 % ID/g; in the data set on Bone [29], 0.532 % ID/g; in the data set on Brain [30], 0.35 % ID/g. Further, the Drug uptake turned out to be 0.071 % ID/g in the data set on Brain [31]; 0.041 % ID/g with Brain [32]; 0.022 % ID/g in the data set with Brain [33]; 0.136 % ID/g with Blood [34]; 0.087 % ID/g in the data set on Blood [35]; 0.048 % ID/g with Blood [36].

By Ki is commonly meant the equilibrium dissociation constant of an inhibitor or competing ligand from its target. A lower Ki goes with tighter binding. For the molecule `O=C(c1ccc(F)cc1)C1CCN([C@@H]2Cc3ccccc3C[C@H]2O)CC1` (stereo in doubt; (+)-9e), in data set [37], the affinity corresponds to a Ki of 278 nM.

Molecule `O=C(c1ccc(F)cc1)C1CCN([C@@H]2Cc3ccccc3C[C@H]2O)CC1` (stereo in doubt; (-)-9e) yielded a Ki in data set [37] of 319 nM. This Ki and that of the molecule before are within 1.5-fold of each other.

In data set [37], `O[C@@H]1CCCC[C@H]1N1CCC(c2ccccc2)CC1` [VESAMICOL] returned a Ki of 34.5 nM. This Ki is about 9.2-fold lower than that of the molecule before.
